Calls of active or inactive are those of the source. No cut-off for these calls is given here.

The values that follow come from ChEMBL document CHEMBL3425479, “Discovery, synthesis, and molecular pharmacology of selective positive allosteric modulators of the δ-opioid receptor” (J Med Chem, 2015).

The target in data set [1] is T1, Delta-type opioid receptor (Homo sapiens, UniProt P41143). In words: Agonist activity at human delta opioid receptor-1 expressed in CHO cells after 90 mins by beta-arrestin recruitment assay. The format is cell-based. In a few lines:
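PathHunter CHO cells (OPRD1 or OPRM1) plated overnight at 37 °C in F-12 with 10% FBS and 25 mM HEPES. […] Incubated 90 min at room temperature, then luminescence read 1 h after detection reagent.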
A general note: Arrestin recruitment assays detect the binding of arrestin to an activated receptor.

Data set [2] concerns the target T1, Delta-type opioid receptor. Kind of data set: Positive allosteric modulation of human delta opioid receptor-1 expressed in CHO cells assessed as potentiation of leu-enkephalin-induced response after 90 mins by beta-arrestin recruitment assay. The format is cell-based.
In data set [3] the test system is CHO. Kind of data set: Selectivity ratio of EC50 for human mu opioid receptor-1 expressed in CHO cells to EC50 for human delta opioid receptor-1 expressed in CHO cells. The format is cell-based. In a few lines:
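The δ/μ potency ratio is built from PAM-mode β-arrestin EC50 values in PathHunter CHO-OPRD1 and CHO-OPRM1 cells. […] Incubation was 90 min at room temperature with luminescence read-out.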

The target in another data set is Mu-type opioid receptor (Homo sapiens, UniProt P35372). Kind of data set: Positive allosteric modulation of human mu opioid receptor-1 expressed in CHO cells assessed as potentiation of endomorphin 1-induced response after 90 mins by beta-arrestin recruitment assay. The format is cell-based.
Data set [4] addresses T1, Delta-type opioid receptor. Particulars: CHO.
Data set [5] has as its target T1, Delta-type opioid receptor. Particulars: CHO. The source holds these as a separate data set.
Data set [6] addresses T1, Delta-type opioid receptor. Particulars: CHO. The source holds these as a separate data set.
Data set [7] deals with T1, Delta-type opioid receptor. Particulars: CHO. This is another data set of the same source.
The target in data set [8] is T1, Delta-type opioid receptor. Particulars: CHO. The source holds these as a separate data set.
The target in data set [9] is T1, Delta-type opioid receptor. Particulars: CHO. The source holds these as a separate data set.
Data set [10] has as its target T1, Delta-type opioid receptor. Particulars: CHO. The source holds these as a separate data set.
Data set [11] deals with T1, Delta-type opioid receptor. Particulars: CHO. The source holds these as a separate data set.
A short description of data set [12]: Solubility of the compound in phosphate buffered saline assessed as particulate matter formation at >1 uM by nephelometric analysis. The format is physicochemical. Particulars: buffer.
Data set [13] in a line: Solubility of the compound in HBSS/HEPES/FBS assessed as particulate matter formation at >3 uM by nephelometric analysis. The format is physicochemical. Particulars: buffer.
Data set [14] has as its system CHO. Kind of data set: Effect on delta receptor deficient CHO cells assessed as inhibition of cAMP accumulation. Type of data set: functional, cell-based. Particulars: Cricetulus griseus. In a few lines: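 Parental CHO cells lacking δ receptor, test compound added alone. Cells in HBSS + 25 mM HEPES + 0.05% BSA, 2000 cells/well, with forskolin at 2 μM final. Incubated 45 min at rt. cAMP measured by TR-FRET (665/615 nm ratio) against a cAMP standard curve run alongside.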
In general terms: Changes in cAMP serve as a functional read-out for many G protein-coupled receptors.

The test system of data set [15] is CHO. In words: Induction of ERK1 phosphorylation in delta receptor deficient CHO cells. The format is cell-based. Particulars: Cricetulus griseus. Put shortly:
(§1)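 Parental CHO cells lacking δ receptor, test compound added alone. Cells serum-starved overnight in DMEM, then stimulated at 37 °C. Phospho-ERK1/2 measured in lysates by AlphaScreen SureFire. Basal in serum-free medium was set as 0% and 10% serum response as 100%.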

Data set [16] relates to CHO. Kind of data set: Induction of ERK2 phosphorylation in delta receptor deficient CHO cells. Particulars: Cricetulus griseus. Type of data set: cell-based. In a few lines:
as §1

Data set [17] has as its target T1, Delta-type opioid receptor. Kind of data set: Partial agonist activity at human delta opioid receptor expressed in CHO cells after 1 hr by [35S]GTPgammaS binding assay relative to SNC80. The format is functional, cell-based. For orientation: GTPγS resists hydrolysis and so accumulates on activated G proteins.

T1 sequence (P41143 whole entry): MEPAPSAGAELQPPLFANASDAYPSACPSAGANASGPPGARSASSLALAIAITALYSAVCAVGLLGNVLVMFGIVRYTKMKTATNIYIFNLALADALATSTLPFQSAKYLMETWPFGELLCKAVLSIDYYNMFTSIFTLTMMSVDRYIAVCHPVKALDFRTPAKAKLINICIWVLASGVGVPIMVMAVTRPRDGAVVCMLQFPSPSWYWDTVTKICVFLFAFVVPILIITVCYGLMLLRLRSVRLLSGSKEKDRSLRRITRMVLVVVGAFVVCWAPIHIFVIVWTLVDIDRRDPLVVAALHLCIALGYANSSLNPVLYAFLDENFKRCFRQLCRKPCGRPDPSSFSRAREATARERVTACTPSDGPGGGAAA
Mu-type opioid receptor, sequence (P35372 whole entry): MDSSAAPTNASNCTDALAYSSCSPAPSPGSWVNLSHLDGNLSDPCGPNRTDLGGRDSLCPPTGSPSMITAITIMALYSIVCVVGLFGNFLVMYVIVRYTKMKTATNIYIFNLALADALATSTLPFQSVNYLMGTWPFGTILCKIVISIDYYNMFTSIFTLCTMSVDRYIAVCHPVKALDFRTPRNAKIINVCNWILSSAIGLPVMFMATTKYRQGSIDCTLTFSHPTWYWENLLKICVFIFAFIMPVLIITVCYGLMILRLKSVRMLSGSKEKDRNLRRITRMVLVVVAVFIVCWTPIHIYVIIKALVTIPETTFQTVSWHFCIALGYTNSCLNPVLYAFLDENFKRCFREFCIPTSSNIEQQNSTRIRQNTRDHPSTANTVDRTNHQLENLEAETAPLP

Broadly, the EC50 is the concentration at which the effect is half-maximal. One may read the Emax as the maximal effect, on the per cent scale that the assay sets. Consider `CC1(C)CC(=O)C2=C(C1)OC1=C(C(=O)CC(C)(C)C1)C2c1ccc(OCc2ccccc2OC(F)F)cc1`, for which the outcome in [1] was inactive. In [2], the EC50 was 200 nM. Besides, the Ratio EC50 in the data set with CHO [3] worked out at 15. For the same compound, at Mu-type opioid receptor, the EC50 came out at 3000 nM and the Emax was found to be 80%.

For the compound `CC1(C)CC(=O)C2=C(C1)OC1=C(C(=O)CC(C)(C)C1)C2c1ccc(OCc2ccccc2C(F)(F)F)cc1`, the outcome in data set [1] was inactive. Moreover, the EC50 in [2] was > 10000 nM. Besides, at Mu-type opioid receptor, the EC50 was > 10000 nM and the Emax was > 20%.

Consider `CC1(C)CC(=O)C2=C(C1)OC1=C(C(=O)CC(C)(C)C1)C2c1ccc(OCc2ccccc2S(C)(=O)=O)cc1`, for which the result in data set [1] was inactive. For the same compound, the concentration giving a half-maximal response (EC50) in data set [2] was 900 nM; on Mu-type opioid receptor it was 5000 nM. In the data set with CHO [3], the Ratio EC50 came out at 6. In addition, on Mu-type opioid receptor, the Emax was found to be 42%.

As for `Cc1cccc(COc2ccc(C3C4=C(CC(C)(C)CC4=O)OC4=C3C(=O)CC(C)(C)C4)cc2)c1`, in data set [1], the outcome was inactive. The EC50 came to 200 nM in data set [2] and 3000 nM at Mu-type opioid receptor. Also, the Ratio EC50 with CHO [3] came to 15. The maximum response (Emax) at Mu-type opioid receptor stood at 120%.

For `C=CCN1C[C@H](C)N([C@H](c2ccc(C(=O)N(CC)CC)cc2)c2cccc(OC)c2)C[C@H]1C`, the pKA is 6.38 in data set [4], 7.7 in data set [6], 7.7 in [7] and 7.7 in data set [10]. In addition, the log(activity) in [5] amounted to 0.66; in data set [8], 1.06; in data set [9], 0.56; in [11], 0.86.

For `Cc1ccc(COc2ccc(C3C4=C(CC(C)(C)CC4=O)OC4=C3C(=O)CC(C)(C)C4)cc2)cc1`, the outcome in data set [1] was inactive. Moreover, in data set [2], the EC50 is 300 nM. Besides, the Ratio EC50 with CHO [3] worked out at 13. Also, at Mu-type opioid receptor, the EC50 was 4000 nM and the Emax is 65%.

For `CC1(C)CC(=O)C2=C(C1)OC1=C(C(=O)CC(C)(C)C1)C2c1ccc(OCc2ccccc2Br)cc1`, the solubility result in data set [12] and in [13] was “Insoluble” throughout. Also, in [2], the EC50 turned out to be 50 nM.

For `Cc1ccccc1COc1ccc(C2C3=C(CC(C)(C)CC3=O)OC3=C2C(=O)CC(C)(C)C3)cc1`, the solubility entry in data set [12] and in [13] was “Insoluble” each time. Further, the result in the data set on CHO [14], with CHO [15] and with CHO [16] was inactive.

Consider `CC1(C)CC(=O)C2=C(C1)OC1=C(C(=O)CC(C)(C)C1)C2c1ccc(OCc2ccccc2)cc1`, for which the outcome in data set [1] was inactive. Moreover, in the data set with CHO [3], the Ratio EC50 was determined as 30. Besides, at Mu-type opioid receptor, the EC50 was 6000 nM and the Emax was 130%.

For `CC1(C)CC(=O)C2=C(C1)OC1=C(C(=O)CC(C)(C)C1)C2c1ccc(OCc2ccc(F)cc2)cc1`, in data set [2], the EC50 was determined as 100 nM.

Consider `CC1(C)CC(=O)C2=C(C1)OC1=C(C(=O)CC(C)(C)C1)C2c1ccc(OCc2cccc(F)c2)cc1`, for which the result in [1] was inactive. For the same compound, the EC50 in data set [2] came out at 1000 nM. Moreover, in the data set on CHO [3], the Ratio EC50 was 7. For the same compound, on Mu-type opioid receptor, the EC50 was 7000 nM and the Emax is 182%.

Turning to `CC1(C)CC(=O)C2=C(C1)OC1=C(C(=O)CC(C)(C)C1)C2c1ccc(OCc2cccc(Cl)c2Cl)cc1`, the EC50 in data set [2] came to 100 nM.

Regarding `CC1(C)CC(=O)C2=C(C1)OC1=C(C(=O)CC(C)(C)C1)C2c1ccc(OCc2ccccc2CO)cc1`, in data set [1], the outcome was inactive. In data set [2], the EC50 came out at 1000 nM. Besides, the Ratio EC50 with CHO [3] is 10. In addition, on Mu-type opioid receptor, the EC50 is 10000 nM and the Emax turned out to be 112%.

Take `CC1(C)CC(=O)C2=C(C1)OC1=C(C(=O)CC(C)(C)C1)C2c1ccc(OCc2ccccc2OC(F)(F)F)cc1`: the result in data set [1] was inactive. Moreover, the EC50 in [2] was 300 nM; at Mu-type opioid receptor, 2000 nM. Further, the Ratio EC50 with CHO [3] was determined as 7. Further, the Emax at Mu-type opioid receptor is 111%.

In the case of `CC1(C)CC(=O)C2=C(C1)OC1=C(C(=O)CC(C)(C)C1)C2c1ccc(OCc2ccccc2Cl)cc1`, the outcome in data set [1] was inactive. In [2], the EC50 is 300 nM. Besides, on Mu-type opioid receptor, the EC50 was > 10000 nM and the maximal effect (Emax) is > 100%.

Take `CC1(C)CC(=O)C2=C(C1)OC1=C(C(=O)CC(C)(C)C1)C2c1ccc(OCc2ccccc2F)cc1`: the EC50 in data set [2] worked out at 100 nM.

Consider `CN1CC[C@]2(c3cccc(O)c3)Cc3nc4ccccc4cc3C[C@H]2C1`, for which the pKA in data set [6] was 8.4; in data set [7], 7.6. Further, the Activity in data set [17] was 84%. Moreover, the log(activity) worked out at 0.22 in data set [8] and 0.67 in data set [9].
